Activity calls are given as the source filed them. No cut-off for these calls is given here.
Experiments:
Penicillium chrysogenum [1] = assay: Antifungal activity against Penicillium chrysogenum at 50 ug/ml after 48 hrs by agar well diffusion method; assay type: functional; details: for zone of inhibition at 50 µg/mL: read-out: DIZ
Procedure, shortened: (§1)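 Fungal agar well diffusion. Plates swabbed with fungal culture, 6 mm wells filled with DMSO solutions of compound (50 and 100 per well). Ketoconazole positive and DMSO negative controls. Plates incubated 28 °C for 48 h; zone of inhibition diameter (mm) read, average of duplicates.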

A549 = assay: Cytotoxicity against human A549 cells up to 0.2 mM after 72 hrs by MTT assay
Bacillus subtilis [2] = assay: Antibacterial activity against Bacillus subtilis at 100 ug/ml after 24 hrs by agar well diffusion method; assay type: functional; details: for zone of inhibition at 100 µg/mL: read-out: DIZ
Procedure, shortened: (§2)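 Agar well diffusion. Nutrient plates swabbed with 24 h broth culture of the bacterium; 6 mm wells bored and loaded with DMSO solutions of compound (wells at 50 and 100 per well). Chloramphenicol positive control, DMSO negative control. Plates held 37 °C, 24 h; inhibition zone diameter (mm) measured, mean of duplicates.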

Aspergillus niger [3] = assay: Antifungal activity against Aspergillus niger at 100 ug/ml after 48 hrs by agar well diffusion method; assay type: functional; details: for zone of inhibition at 100 µg/mL: read-out: DIZ; procedure, shortened: as §1
Klebsiella pneumoniae [4] = assay: Antibacterial activity against Klebsiella pneumoniae at 100 ug/ml after 24 hrs by agar well diffusion method; assay type: functional; details: for zone of inhibition at 100 µg/mL: read-out: DIZ; procedure, shortened: as §2
Klebsiella pneumoniae [5] = assay: Antibacterial activity against Klebsiella pneumoniae at 50 ug/ml after 24 hrs by agar well diffusion method; assay type: functional; details: for zone of inhibition at 50 µg/mL: read-out: DIZ; procedure, shortened: as §2
Pseudomonas aeruginosa [6] = assay: Antibacterial activity against Pseudomonas aeruginosa at 100 ug/ml after 24 hrs by agar well diffusion method; assay type: functional; details: for zone of inhibition at 100 µg/mL: read-out: DIZ; procedure, shortened: as §2
Bacillus subtilis [7] = assay: Antibacterial activity against Bacillus subtilis at 50 ug/ml after 24 hrs by agar well diffusion method; assay type: functional; details: for zone of inhibition at 50 µg/mL: read-out: DIZ; procedure, shortened: as §2
Staphylococcus aureus [8] = assay: Antibacterial activity against Staphylococcus aureus at 100 ug/ml after 24 hrs by agar well diffusion method; assay type: functional; details: for zone of inhibition at 100 µg/mL: read-out: DIZ; procedure, shortened: as §2
Pseudomonas aeruginosa [9] = assay: Antibacterial activity against Pseudomonas aeruginosa at 50 ug/ml after 24 hrs by agar well diffusion method; assay type: functional; details: for zone of inhibition at 50 µg/mL: read-out: DIZ; procedure, shortened: as §2
Penicillium chrysogenum [10] = assay: Antifungal activity against Penicillium chrysogenum at 100 ug/ml after 48 hrs by agar well diffusion method; assay type: functional; details: for zone of inhibition at 100 µg/mL: read-out: DIZ; procedure, shortened: as §1
Aspergillus niger [11] = assay: Antifungal activity against Aspergillus niger at 50 ug/ml after 48 hrs by agar well diffusion method; assay type: functional; details: for zone of inhibition at 50 µg/mL: read-out: DIZ; procedure, shortened: as §1
Staphylococcus aureus [12] = assay: Antibacterial activity against Staphylococcus aureus at 50 ug/ml after 24 hrs by agar well diffusion method; assay type: functional; details: for zone of inhibition at 50 µg/mL: read-out: DIZ; procedure, shortened: as §2

| Structure (SMILES) | zone of inhibition at 50 µg/mL (Penicillium chrysogenum [1]) | Activity (A549) | zone of inhibition at 100 µg/mL (Bacillus subtilis [2]) | zone of inhibition at 100 µg/mL (Aspergillus niger [3]) | zone of inhibition at 100 µg/mL (Klebsiella pneumoniae [4]) | zone of inhibition at 50 µg/mL (Klebsiella pneumoniae [5]) | zone of inhibition at 100 µg/mL (Pseudomonas aeruginosa [6]) | zone of inhibition at 50 µg/mL (Bacillus subtilis [7]) | zone of inhibition at 100 µg/mL (Staphylococcus aureus [8]) | zone of inhibition at 50 µg/mL (Pseudomonas aeruginosa [9]) | zone of inhibition at 100 µg/mL (Penicillium chrysogenum [10]) | zone of inhibition at 50 µg/mL (Aspergillus niger [11]) | zone of inhibition at 50 µg/mL (Staphylococcus aureus [12]) | also measured |
| --- | --- | --- | --- | --- | --- | --- | --- | --- | --- | --- | --- | --- | --- | --- |
| Cc1ccc(NS(=O)(=O)Cc2nnc(CS(=O)(=O)C3CNN=C3S(=O)(=O)c3ccc(C)cc3)n2N)cc1 (stereo not given) | 15 mm | inactive | 18 mm | 16 mm | 20 mm | 18 mm | 15 mm | 16 mm | 15 mm | 12 mm | 18 mm | 13 mm | 13 mm | – |
| O=S(=O)(Cc1nnc(CS(=O)(=O)c2c[nH]cc2S(=O)(=O)c2ccc(Cl)cc2)s1)Nc1ccc(Cl)cc1 | 30 mm | inactive | 29 mm | 31 mm | 30 mm | 29 mm | 25 mm | 27 mm | 27 mm | 23 mm | 33 mm | 29 mm | 26 mm | – |
| Nn1c(CS(=O)(=O)Nc2ccccc2)nnc1CS(=O)(=O)c1c[nH]cc1S(=O)(=O)c1ccccc1 | 19 mm | inactive | 22 mm | 20 mm | 24 mm | 22 mm | 16 mm | 20 mm | 19 mm | 15 mm | 22 mm | 18 mm | 17 mm | – |
| O=S(=O)(/C=C/S(=O)(=O)c1ccc(Cl)cc1)Cc1nnc(CS(=O)(=O)Nc2ccc(Cl)cc2)s1 | 32 mm | inactive | 29 mm | 33 mm | 35 mm | 33 mm | 27 mm | 27 mm | 32 mm | 25 mm | 35 mm | 31 mm | 29 mm | – |
| Cc1ccc(NS(=O)(=O)Cc2nnc(CS(=O)(=O)c3c[nH]cc3S(=O)(=O)c3ccc(C)cc3)s2)cc1 | 16 mm | inactive | 19 mm | 17 mm | 21 mm | 19 mm | 14 mm | 17 mm | 16 mm | 13 mm | 19 mm | 14 mm | 14 mm | – |
| Cc1ccc(NS(=O)(=O)Cc2nnc(CS(=O)(=O)C3CNN=C3S(=O)(=O)c3ccc(C)cc3)s2)cc1 (stereo not given) | 13 mm | inactive | 16 mm | 14 mm | 18 mm | 16 mm | 13 mm | 14 mm | 13 mm | 11 mm | 16 mm | 11 mm | 11 mm | – |
| Cc1ccc(NS(=O)(=O)Cc2nnc(CS(=O)(=O)/C=C/S(=O)(=O)c3ccc(C)cc3)s2)cc1 | 20 mm | inactive | 23 mm | 21 mm | 25 mm | 23 mm | 16 mm | 21 mm | 20 mm | 14 mm | 23 mm | 18 mm | 18 mm | – |
| Cc1ccc(NS(=O)(=O)Cc2nnc(CS(=O)(=O)c3c[nH]nc3S(=O)(=O)c3ccc(C)cc3)o2)cc1 | – | inactive | – | – | – | – | – | – | – | – | – | – | – | diameter of the inhibition zone (DIZ) (Penicillium chrysogenum [1]): inactive; diameter of the inhibition zone (DIZ) (Bacillus subtilis [2]): inactive; diameter of the inhibition zone (DIZ) (Aspergillus niger [3]): inactive; diameter of the inhibition zone (DIZ) (Klebsiella pneumoniae [4]): inactive; diameter of the inhibition zone (DIZ) (Klebsiella pneumoniae [5]): inactive; diameter of the inhibition zone (DIZ) (Pseudomonas aeruginosa [6]): inactive; diameter of the inhibition zone (DIZ) (Bacillus subtilis [7]): inactive; diameter of the inhibition zone (DIZ) (Staphylococcus aureus [8]): inactive; diameter of the inhibition zone (DIZ) (Pseudomonas aeruginosa [9]): inactive; diameter of the inhibition zone (DIZ) (Penicillium chrysogenum [10]): inactive; diameter of the inhibition zone (DIZ) (Aspergillus niger [11]): inactive; diameter of the inhibition zone (DIZ) (Staphylococcus aureus [12]): inactive |
| Cc1ccc(NS(=O)(=O)Cc2nnc(CS(=O)(=O)/C=C/S(=O)(=O)c3ccc(C)cc3)n2N)cc1 | 22 mm | inactive | 25 mm | 23 mm | 27 mm | 25 mm | 17 mm | 23 mm | 22 mm | 15 mm | 25 mm | 19 mm | 20 mm | – |
| Cc1ccc(NS(=O)(=O)Cc2nnc(CS(=O)(=O)c3c[nH]nc3S(=O)(=O)c3ccc(C)cc3)n2N)cc1 | 14 mm | inactive | 20 mm | 19 mm | 22 mm | 20 mm | 14 mm | 18 mm | 17 mm | 12 mm | 18 mm | 16 mm | 16 mm | – |
| O=S(=O)(Cc1nnc(CS(=O)(=O)c2c[nH]nc2S(=O)(=O)c2ccccc2)o1)Nc1ccccc1 | 12 mm | inactive | 15 mm | 13 mm | 17 mm | 15 mm | 12 mm | 13 mm | 12 mm | 10 mm | 15 mm | 10 mm | 10 mm | – |
| Nn1c(CS(=O)(=O)Nc2ccccc2)nnc1CS(=O)(=O)c1c[nH]nc1S(=O)(=O)c1ccccc1 | 20 mm | inactive | 23 mm | 23 mm | 26 mm | 24 mm | 17 mm | 19 mm | 21 mm | 15 mm | 23 mm | 19 mm | 19 mm | – |
| Cc1ccc(NS(=O)(=O)Cc2nnc(CS(=O)(=O)c3c[nH]cc3S(=O)(=O)c3ccc(C)cc3)o2)cc1 | – | inactive | – | – | – | – | – | – | – | – | – | – | – | diameter of the inhibition zone (DIZ) (Penicillium chrysogenum [1]): inactive; diameter of the inhibition zone (DIZ) (Bacillus subtilis [2]): inactive; diameter of the inhibition zone (DIZ) (Aspergillus niger [3]): inactive; diameter of the inhibition zone (DIZ) (Klebsiella pneumoniae [4]): inactive; diameter of the inhibition zone (DIZ) (Klebsiella pneumoniae [5]): inactive; diameter of the inhibition zone (DIZ) (Pseudomonas aeruginosa [6]): inactive; diameter of the inhibition zone (DIZ) (Bacillus subtilis [7]): inactive; diameter of the inhibition zone (DIZ) (Staphylococcus aureus [8]): inactive; diameter of the inhibition zone (DIZ) (Pseudomonas aeruginosa [9]): inactive; diameter of the inhibition zone (DIZ) (Penicillium chrysogenum [10]): inactive; diameter of the inhibition zone (DIZ) (Aspergillus niger [11]): inactive; diameter of the inhibition zone (DIZ) (Staphylococcus aureus [12]): inactive |
| O=S(=O)(Cc1nnc(CS(=O)(=O)c2c[nH]nc2S(=O)(=O)c2ccccc2)s1)Nc1ccccc1 | 16 mm | inactive | 17 mm | 17 mm | 16 mm | 14 mm | 12 mm | 15 mm | 17 mm | 10 mm | 19 mm | 15 mm | 16 mm | – |
| Nn1c(CS(=O)(=O)Nc2ccccc2)nnc1CS(=O)(=O)C1CNN=C1S(=O)(=O)c1ccccc1 (stereo not given) | 14 mm | inactive | 17 mm | 15 mm | 19 mm | 17 mm | 14 mm | 15 mm | 15 mm | 12 mm | 17 mm | 13 mm | 13 mm | – |

Source: ChEMBL document CHEMBL2040768, “Synthesis, antimicrobial and cytotoxic activities of sulfone linked bis heterocycles” (Eur J Med Chem, 2012)
